According to article PMC3791465 (Nature Communications, 2013):

Experiments:
[1] = tested on: ERα / PHB2 chromatin-remodelling complexes; assay: Co-immunoprecipitation of chromatin-remodelling complexes in nuclear fractions; type: cell-based, human; settings: MCF-7 and KPL-3C cells, 24 h, E2 present
In short: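 Lysed in 0.1% NP-40 buffer, precleared with normal IgG/Protein G Sepharose 3 h at 4 °C, then incubated with anti-ERα or anti-PHB2 (5 μg) 12 h at 4 °C. Complexes captured on Protein G 1 h, washed three times, resolved by SDS–PAGE and immunoblotted.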

[2] = tested on: Akt (S473); assay: Immunoblot of Akt; type: cell-based, human; settings: MCF-7 and KPL-3C cells, E2-stimulated
In short: (§1)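 Blots were run on nitrocellulose, blocked in 4% BlockAce for 1 h, probed with HRP secondary for 1 h and developed by ECL. Phospho-levels were quantified by densitometry. Representative of four independent experiments.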

[3] = tested on: p42/44 MAPK (T202/Y204); assay: Immunoblot of p42/44 MAPK; type: cell-based, human; settings: MCF-7 and KPL-3C cells, E2-stimulated
In short: as §1

[4] = tested on: ERα (S104/S106, S118, S167, S305 and Y537); assay: Immunoblot of ERα phosphorylation; type: cell-based, human; settings: MCF-7 and KPL-3C cells, at least 24 h
In short: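 Blots were on nitrocellulose with HRP secondary and ECL detection. Site-specific ERα phosphorylation was quantified by densitometry and expressed as fold over untreated cells at 0 h. Mean±s.e.m.; experiments were run more than three times in triplicate.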

[5] = tested on: MCF-7 cells; assay: Cell cycle assay by flow cytometry, MCF-7; type: cell-based, human; settings: MCF-7, 24 h
[6] = tested on: MCF-7 xenograft in BALB/c nude mice; assay: MCF-7 orthotopic xenograft tumour growth; type: in vivo, mouse; settings: daily 6 μg per day E2, MCF-7
[7] = tested on: BIG3 expression; assay: BIG3 expression in MCF-7 cells; type: cell-based, human
[8] = tested on: ERE motif within intron 1 of the BIG3 gene; assay: Luciferase assay, intronic ERE of BIG3; type: cell-based, human; settings: MCF-7
[9] = tested on: ERE within intron 1 of the BIG3 gene; assay: ChIP on intronic ERE of BIG3; type: cell-based, human; settings: MCF-7
[10] = tested on: Akt, p42/44 MAPK and ERα phosphorylation; assay: Immunoblot of phosphorylation in TAM-R MCF-7 and T47D cells; type: cell-based, human; settings: tamoxifen alone or tamoxifen and E2
In short: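 Proteins separated, blotted to nitrocellulose, blocked 1 h, probed, then HRP secondary 1 h and ECL. Akt, p42/44 MAPK and ERα phosphorylation quantified by densitometry; experiments repeated more than three times in triplicate.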

SRC-1 binding/recruitment to ERα [1] | luciferase activity, intronic ERE from BIG3 [8] | Structure (SMILES) | Akt (S473) phosphorylation [2] | p42/44 MAPK (T202/Y204) phosphorylation [3] | ERα phosphorylation at five sites [4] | apoptotic (sub-G1) cell population [5] [%] | cell cycle distribution [5] | E2-induced tumour growth by E2 alone [6] | BIG3 expression after E2 [7] | recruitment to intronic ERE of BIG3 [9] | phosphorylation of Akt, p42/44 MAPK and ERα in TAM-R cells [10] | BIG3 expression after tamoxifen ([7]; real-time PCR and immunoblot)
recruited SRC-1 to ERα | robust luciferase activity | C[C@]12CC[C@@H]3c4ccc(O)cc4CC[C@H]3[C@@H]1CC[C@@H]2O [E2, 17-estradiol] | clearly increased in a time-dependent manner | clearly increased in a time-dependent manner | clearly increased in response to E2 stimulation | 0.17 | population of cells in the G2/M phase increased | induced time-dependent growth of KPL-3C and MCF-7 tumours | significantly upregulated in MCF-7 cells in a time-dependent manner | recruitment of ERα and the co-activator SRC-1 was observed |  | 
 |  | CC/C(=C(\c1ccccc1)c1ccc(OCCN(C)C)cc1)c1ccccc1 [tamoxifen] |  |  |  | 0.91 | population in the G1 phase increased |  |  |  | enhanced in response to tamoxifen alone | significant reduction in BIG3 expression at both the transcriptional and protein levels in a dose-dependent manner
